Test results: ChEMBL document CHEMBL1687712, “Antiviral effects of lamivudine, emtricitabine, adefovir dipivoxil, and tenofovir disoproxil fumarate administered orally alone and in combination to woodchucks with chronic woodchuck hepatitis virus infection” (Antimicrob Agents Chemother, 2008)
The source made the active and inactive calls. The calls are words filed in the database; no cut-off is given here.

How the values were obtained:
Marmota monax [1] = assay: Toxicity in Woodchuck hepatitis virus infected woodchuck assessed as increase of liver alanine aminotransferase activity at 15 mg/kg, po qd measured on 4 to 24 weeks on 48 week study; type: organism-based; design: dose 15 mg/kg, route oral; details: in vivo
Outline: (§1)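 Woodchucks chronically infected with WHV, 5 per group, received oral drug once daily in liquid diet for 48 weeks; placebo got diet only. Serum chemistry (GGT, ALP, ALT, AST, SDH, among others) was run 2 weeks pretreatment, at week 0, every other week to week 12, then monthly to week 48. Sampling continued at 2, 4, 6, 8 and 12 weeks post-treatment.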

Marmota monax [2] = assay: Toxicity in Woodchuck hepatitis virus infected woodchuck assessed as increase of liver alanine aminotransferase activity at 15 mg/kg, po qd for 48 weeks; type: organism-based; design: dose 15 mg/kg, route oral; details: in vivo, 8064 h; outline: as §1
[3] = tested on: Woodchuck hepatitis virus; assay: Antiviral activity against Woodchuck hepatitis virus infected in woodchuck assessed as frequency of hepatocytes expressing viral antigen at 15 mg/kg, po qd measured on 12th week on 48 weeks study; type: functional, Hepatocyte
Outline: (§2)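 Chronic WHV-carrier woodchucks, 5 per group, given 15 mg/kg/day orally once daily for 48 weeks in liquid diet; placebo is diet alone. Liver biopsies at pretreatment, weeks 12, 36, 48 and 12 weeks after withdrawal. Cytoplasmic WHsAg staining scored 0–4: 1 ≤1%, 2 ≤2%, 3 ≤5%, 4 ≥10% of hepatocytes.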

Marmota monax [4] = assay: Toxicity in Woodchuck hepatitis virus infected woodchuck assessed as increase of liver aspartate aminotransferase activity at 15 mg/kg, po qd for 48 weeks; type: organism-based; design: dose 15 mg/kg, route oral; details: in vivo, 8064 h; outline: as §1
[5] = tested on: Woodchuck hepatitis virus; assay: Antiviral activity against Woodchuck hepatitis virus infected in woodchuck assessed as frequency of hepatocytes expressing viral antigen at 15 mg/kg, po qd measured on 36th week on 48 weeks study; type: functional, Hepatocyte; outline: as §2
[6] = tested on: Woodchuck hepatitis virus; assay: Antiviral activity against Woodchuck hepatitis virus infected in woodchuck assessed as reduction of viral RNA level per ug of total cell DNA at 15 mg/kg, po qd for 48 weeks (reference value: 34 +/- 20 pg); type: functional
Outline: (§3)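 Chronic WHV-carrier woodchucks, 5 per group, 15 mg/kg/day oral once daily for 48 weeks in liquid diet. Needle liver biopsies were snap-frozen in liquid nitrogen and stored at −70°C. Hepatic WHV DNA replicative intermediates were quantified by Southern blot (pg/μg total cell DNA) and WHV RNA by Northern blot; group means ± SD were compared with pretreatment and placebo.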

[7] = tested on: Woodchuck hepatitis virus; assay: Antiviral activity against Woodchuck hepatitis virus infected in woodchuck assessed as reduction of viral RNA level per ug of total cell DNA at 15 mg/kg, po qd measured on 12th week on 48 weeks study (reference value: 46 +/- 25 pg); type: functional; outline: as §3
[8] = tested on: Woodchuck hepatitis virus; assay: Antiviral activity against Woodchuck hepatitis virus infected in woodchuck assessed as reduction of viral antigen positive hepatocytes at 15 mg/kg, po qd measured on 12th week on 48 weeks study (reference value: 55 +/- 32 %); type: functional, Hepatocyte; design: scale not given: the % may be the effect or the level left
Outline: (§4)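 Chronic WHV-carrier woodchucks, 5 per group, 15 mg/kg/day oral once daily for 48 weeks in liquid diet. Liver biopsies were taken at pretreatment, weeks 12, 36, 48 and week 60. Percentage of hepatocytes positive for WHcAg was given as group mean ± SD and compared with pretreatment and placebo.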

[9] = tested on: Woodchuck hepatitis virus; assay: Antiviral activity against Woodchuck hepatitis virus infected in woodchuck assessed as reduction of viral DNA replicative intermediate level per ug of total cell DNA at 15 mg/kg, po qd measured on 36th week on 48 weeks study (reference value: 1132 +/- 738 pg); type: functional; outline: as §3
[10] = tested on: Woodchuck hepatitis virus; assay: Antiviral activity against Woodchuck hepatitis virus infected in woodchuck assessed as reduction of viral antigen positive hepatocytes at 15 mg/kg, po qd for 48 weeks measured on 60th week (reference value: 26 %); type: functional, Hepatocyte; design: scale not given: the % may be the effect or the level left; outline: as §4
[11] = tested on: Woodchuck hepatitis virus; assay: Antiviral activity against Woodchuck hepatitis virus infected in woodchuck assessed as absent of lesion in portal hepatitis at 15 mg/kg, po qd measured on 12th week on 48 weeks study; type: functional, organism-based; design: dose 15 mg/kg
Outline: (§5)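 Adult chronic WHV-carrier woodchucks (neonatally inoculated), 5 per group, given drug once daily by dose syringe in semisynthetic liquid diet, for 48 weeks; placebo got diet alone. Ultrasound-guided needle liver biopsies under ketamine/xylazine anesthesia at pretreatment, weeks 12, 36, 48 and 12 weeks post-withdrawal. Biopsies were formalin-fixed, paraffin-embedded and H&E stained. Portal and lobular hepatitis were graded 0 (absent) to 4 (most severe).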

Marmota monax [12] = assay: Toxicity in Woodchuck hepatitis virus infected woodchuck assessed as increase of liver sorbitol dehydrogenase activity at 15 mg/kg, po qd measured on 28 to 48 weeks on 48 week study; type: organism-based; design: dose 15 mg/kg, route oral; details: in vivo; outline: as §1
[13] = tested on: Woodchuck hepatitis virus; assay: Antiviral activity against Woodchuck hepatitis virus infected in woodchuck assessed as reduction of viral antigen level in serum at 15 mg/kg, po qd for 48 weeks measured on 60th week (reference value: 3.3 +/- 1.6 log10 ng/ml); type: functional
Marmota monax [14] = assay: Toxicity in Woodchuck hepatitis virus infected woodchuck assessed as increase of liver alkaline phosphatase activity at 15 mg/kg, po qd for 48 weeks; type: organism-based; design: dose 15 mg/kg, route oral; details: in vivo, 8064 h; outline: as §1
[15] = tested on: Woodchuck hepatitis virus; assay: Antiviral activity against Woodchuck hepatitis virus infected in woodchuck assessed as reduction of viral antigen positive hepatocytes at 15 mg/kg, po qd for 48 weeks study (reference value: 35 +/- 27 %); type: functional, Hepatocyte; design: scale not given: the % may be the effect or the level left; outline: as §4
[16] = tested on: Woodchuck hepatitis virus; assay: Antiviral activity against Woodchuck hepatitis virus infected in woodchuck assessed as absent of lesion in lobular hepatitis at 15 mg/kg, po qd measured on 12th week on 48 weeks study; type: functional, organism-based; design: dose 15 mg/kg; outline: as §5
[17] = tested on: Woodchuck hepatitis virus; assay: Antiviral activity against Woodchuck hepatitis virus infected in woodchuck assessed as reduction of viral antigen level in serum at 15 mg/kg, po qd for 48 weeks (reference value: 3.8 +/- 1.3 log10 ng/ml); type: functional
[18] = tested on: Woodchuck hepatitis virus; assay: Antiviral activity against Woodchuck hepatitis virus infected in woodchuck assessed as reduction of viral antigen level in serum at 15 mg/kg, po qd measured on 12th week on 48 weeks study (reference value: 4.3 +/- 1.5 log10 ng/ml); type: functional
[19] = tested on: Woodchuck hepatitis virus; assay: Antiviral activity against Woodchuck hepatitis virus infected in woodchuck assessed as frequency of hepatocytes expressing viral antigen at 15 mg/kg, po qd for 48 weeks; type: functional, Hepatocyte; outline: as §2
[20] = tested on: Woodchuck hepatitis virus; assay: Antiviral activity against Woodchuck hepatitis virus infected in woodchuck assessed as absent of lesion in portal hepatitis at 15 mg/kg, po qd for 48 weeks; type: functional, organism-based; design: dose 15 mg/kg; outline: as §5
[21] = tested on: Woodchuck hepatitis virus; assay: Antiviral activity against Woodchuck hepatitis virus infected in woodchuck assessed as reduction of viral DNA replicative intermediate level per ug of total cell DNA at 15 mg/kg, po qd for 48 weeks (reference value: 995 +/- 736 pg); type: functional; outline: as §3
Marmota monax [22] = assay: Toxicity in Woodchuck hepatitis virus infected woodchuck assessed as increase of serum gamma-glutamyltransferase activity at 15 mg/kg, po qd for 48 weeks; type: organism-based; design: dose 15 mg/kg, route oral; details: in vivo, 8064 h; outline: as §1
[23] = tested on: Woodchuck hepatitis virus; assay: Antiviral activity against Woodchuck hepatitis virus infected in woodchuck assessed as frequency of hepatocytes expressing viral antigen at 15 mg/kg, po qd for 48 weeks measured on 60th week; type: functional, Hepatocyte; outline: as §2
[24] = tested on: Woodchuck hepatitis virus; assay: Antiviral activity against Woodchuck hepatitis virus infected in woodchuck assessed as reduction of viral RNA level per ug of total cell DNA at 15 mg/kg, po qd measured on 36th week on 48 weeks study (reference value: 33 +/- 21 pg); type: functional; outline: as §3
[25] = tested on: Woodchuck hepatitis virus; assay: Antiviral activity against Woodchuck hepatitis virus infected in woodchuck assessed as reduction of viral antigen level in serum at 15 mg/kg, po qd measured on 36th week on 48 weeks study (reference value: 3.8 +/- 1.3 log10 ng/ml); type: functional

SMILES | Activity (Marmota monax [1]) | Activity (Marmota monax [2]) | Activity [3] [%] | Activity (Marmota monax [4]) | Activity [5] [%] | Activity [6] [pg] | Activity [7] [pg] | Activity [8] [%] | Activity [9] [pg] | Activity [10] [%] | Activity [11] | Activity (Marmota monax [12]) | Activity [13] [log10ng/ml] | Activity (Marmota monax [14]) | Activity [15] [%] | Activity [16] | Activity [17] [log10ng/ml] | Activity [18] [log10ng/ml] | Activity [19] [%] | Activity [20] | other results
CC(C)(C)C(=O)OCOP(=O)(COCCn1cnc2c(N)ncnc21)OCOC(=O)C(C)(C)C [ADEFOVIR DIPIVOXIL] | Toxic | Toxic | 1 | Toxic | 5 | 24 | 33 | 21 | 324 | 48 | Active | Toxic | 5 | Toxic | 13 | Active | 4.1 | 4.3 | 2 | Active | Activity [21]: 151 pg; Activity (Marmota monax [22]): Toxic; Activity [23]: 1%; Activity [24]: 34 pg; Activity [25]: 4.8 log10ng/ml
CC(C)OC(=O)OCOP(=O)(CO[C@H](C)Cn1cnc2c(N)ncnc21)OCOC(=O)OC(C)C.O=C(O)/C=C/C(=O)O [TENOFOVIR DISOPROXIL FUMARATE] | Toxic | Toxic | 0 | Toxic | 1 | 31 | 30 | 30 | 443 | 39 | Active | Toxic | 4 | Toxic | 26 | Active | 3.6 | 3.4 | 1 | Active | Activity [21]: 704 pg; Activity (Marmota monax [22]): Toxic; Activity [23]: 2%; Activity [24]: 25 pg; Activity [25]: 2.9 log10ng/ml
